Assay results as given in ChEMBL document CHEMBL4387702, “Design and synthesis novel di-carbonyl analogs of curcumin (DACs) act as potent anti-inflammatory agents against LPS-induced acute lung injury (ALI)” (Eur J Med Chem, 2019).
The source made the active and inactive calls. No cut-off for these calls is given here.

Columns and labels:
RAW264.7 [1] = assay: Inhibition of MAPK/NFkappaB in ICR mouse RAW264.7 cells assessed as reduction in LPS-induced TNFalpha production at 10 uM pretreated for 0.5 hrs followed by LPS challenge and measured after 24 hrs by ELISA relative to control; assay type: cell-based
RAW264.7 [2] = assay: Inhibition of MAPK/NFkappaB in ICR mouse RAW264.7 cells assessed as reduction in LPS-induced IL6 production at 10 uM pretreated for 0.5 hrs followed by LPS challenge and measured after 24 hrs by ELISA relative to control; assay type: cell-based
RAW264.7 [3] = assay: Cytotoxicity against ICR mouse RAW264.7 cells assessed as effect on cell proliferation at 10 uM after 24 hrs by MTT assay; assay type: cell-based; details: raw264.7, 24 h
[4] = molecular target: MAP kinase p38 (Mus musculus) (UniProt P47811+O08911+Q9WUI1+Q9Z1B7); assay: Inhibition of LPS-induced p38 MAPK phosphorylation in ICR mouse RAW264.7 cells at 10 uM preincubated for 0.5 hrs followed by LPS challenge and measured after 30 mins by immunoblotting analysis; assay type: cell-based
Outline: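 RAW 264.7 cells were pretreated with compound for 0.5 h and then stimulated with LPS for 30 min. Lysates were resolved on 10% or 12% SDS-PAGE and transferred to nitrocellulose. Membranes were blocked in TBS (pH 7.6) with 0.05% Tween 20 and 5% milk. Blots were probed for p-p38, p38, p-ERK, ERK, IκBα and GAPDH, detected with HRP secondaries and ECL.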

RAW264.7 [5] = assay: Inhibition of MAPK/NFkappaB signaling in ICR mouse RAW264.7 cells assessed as reduction in LPS-induced IL-6 mRNA expression pretreated for 0.5 hrs followed by LPS challenge and measured after 40 mins by TRIZOL reagent-based RT-qPCR analysis; assay type: cell-based
Outline: (§1)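 RAW 264.7 cells were pretreated with compound for 0.5 h and then activated with LPS. Values were normalized to actin and expressed relative to the LPS group.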

RAW264.7 [6] = assay: Inhibition of MAPK/NFkappaB signaling in ICR mouse RAW264.7 cells assessed as reduction in LPS-induced IL1beta mRNA expression pretreated for 0.5 hrs followed by LPS challenge and measured after 40 mins by TRIZOL reagent-based RT-qPCR analysis; assay type: cell-based; outline: as §1
RAW264.7 [7] = assay: Inhibition of MAPK/NFkappaB signaling in ICR mouse RAW264.7 cells assessed as reduction in LPS-induced VCAM1 mRNA expression pretreated for 0.5 hrs followed by LPS challenge and measured after 40 mins by TRIZOL reagent-based RT-qPCR analysis; assay type: cell-based; outline: as §1
Mus musculus [8] = assay: Antiinflammatory activity in C57BL/6 mouse model of LPS-induced acute lung injury assessed as reduction in total cell count in BALF at 10 mg/kg, ip administered daily for one week prior to LPS challenge and measured after 6 hrs; assay type: functional, organism-based
Outline: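 C57BL/6 mice (eight per group) received 10 mg/kg i.p. daily for one week; vehicle was 0.9% saline. They were then challenged with intratracheal LPS at 5 mg/kg and sacrificed 6 h later. Endpoints were lung wet/dry weight ratio and total and neutrophil cell counts in BALF, reported as mean ± SEM, n = 6.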

Mus musculus [9] = assay: Antiinflammatory activity in C57BL/6 mouse model of LPS-induced acute lung injury assessed as reduction in IL-6 production in BALF at 10 mg/kg, ip administered daily for one week prior to LPS challenge and measured after 6 hrs by ELISA; assay type: functional, organism-based
Outline: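 In C57BL/6 mice (eight per group), compound was dosed at 10 mg/kg i.p. once daily for a week, with a 0.9% saline vehicle control. LPS 5 mg/kg was given intratracheally and animals were euthanized with chloral hydrate after 6 h. TNF-α and IL-6 in serum and BALF were measured by ELISA. Data are mean ± SEM, n = 6.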

Mus musculus [10] = assay: Antiinflammatory activity in C57BL/6 mouse model of LPS-induced acute lung injury assessed as reduction in TNF-alpha mRNA expression in lung tissue at 10 mg/kg, ip administered daily for one week prior to LPS challenge and measured after 6 hrs by TRIZOL reagent-based RT-qPCR analysis; assay type: functional, organism-based
Outline: (§2)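 Mouse ALI model with eight C57BL/6 mice per group. Compound was given at 10 mg/kg i.p. daily for one week; controls received 0.9% saline. LPS was instilled intratracheally at 5 mg/kg. Mice were euthanized with chloral hydrate 6 h later and lungs collected. Lung mRNA for each target was quantified by real-time qPCR.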

Mus musculus [11] = assay: Antiinflammatory activity in C57BL/6 mouse model of LPS-induced acute lung injury assessed as reduction in IL-6 mRNA expression in lung tissue at 10 mg/kg, ip administered daily for one week prior to LPS challenge and measured after 6 hrs by TRIZOL reagent-based RT-qPCR analysis; assay type: functional, organism-based; outline: as §2
Mus musculus [12] = assay: Antiinflammatory activity in C57BL/6 mouse model of LPS-induced acute lung injury assessed as reduction in IL1beta mRNA expression in lung tissue at 10 mg/kg, ip administered daily for one week prior to LPS challenge and measured after 6 hrs by TRIZOL reagent-based RT-qPCR analysis; assay type: functional, organism-based; outline: as §2
[13] = AUC (0 to t) in Sprague-Dawley rat at 50 mg/kg, po by UHPLC-MS/MS analysis; assay type: ADME, organism-based; details: in vivo
Outline: (§3)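 Male Sprague-Dawley rats (250 ± 20 g) fasted overnight with free access to water, n = 5 per route. Intravenous dose was 5 mg/kg; the intragastric dose is printed as 20 mg/kg in the methods and 50 mg/kg in the table. Tail blood was taken at 0.083, 0.25, 0.5, 1, 2, 4, 6, 9, 12 and 24 h. Samples were centrifuged (12000 rpm, 10 min), deproteinized with 2 volumes of acetonitrile, re-centrifuged and quantified by UHPLC-MS/MS.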

[14] = AUC (0 to t) in Sprague-Dawley rat at 5 mg/kg, iv by UHPLC-MS/MS analysis; assay type: ADME, organism-based; details: in vivo; outline: as §3
[15] = MRT (0 to t) in Sprague-Dawley rat at 50 mg/kg, po by UHPLC-MS/MS analysis; assay type: ADME, organism-based; details: in vivo; outline: as §3
[16] = MRT (0 to t) in Sprague-Dawley rat at 5 mg/kg, iv by UHPLC-MS/MS analysis; assay type: ADME, organism-based; details: in vivo; outline: as §3
[17] = MRT (0 to infinity) in Sprague-Dawley rat at 50 mg/kg, po by UHPLC-MS/MS analysis; assay type: ADME, organism-based; details: in vivo; outline: as §3
[18] = Half life in Sprague-Dawley rat at 50 mg/kg, po by UHPLC-MS/MS analysis; assay type: ADME, organism-based; details: in vivo; outline: as §3
[19] = Half life in Sprague-Dawley rat at 5 mg/kg, iv by UHPLC-MS/MS analysis; assay type: ADME, organism-based; details: in vivo; outline: as §3
[20] = Tmax in Sprague-Dawley rat at 5 mg/kg, iv by UHPLC-MS/MS analysis; assay type: ADME, organism-based; details: in vivo
Outline: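 Male SD rats (250 ± 20 g), fasted overnight with water ad libitum, dosed intravenously or intragastrically, n = 5. Tail blood taken at 0.083, 0.25, 0.5, 1, 2, 4, 6, 9, 12 and 24 h post-dose and centrifuged 12000 rpm, 10 min. Supernatant mixed with 2 volumes acetonitrile, vortexed and re-centrifuged. Drug measured by UHPLC-MS/MS; PK parameters derived from time-concentration data.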

[21] = Apparent clearance during terminal phase in Sprague-Dawley rat at 5 mg/kg, iv by UHPLC-MS/MS analysis; assay type: ADME, organism-based; details: in vivo; outline: as §3

Row | Structure (SMILES) | inhibition (RAW264.7 [1]) | inhibition (RAW264.7 [2]) | Activity (RAW264.7 [3]) | inhibition [4] | inhibition (RAW264.7 [5]) | inhibition (RAW264.7 [6]) | inhibition (RAW264.7 [7]) | Activity (Mus musculus [8]) | Activity (Mus musculus [9]) | Activity (Mus musculus [10]) | Activity (Mus musculus [11]) | Activity (Mus musculus [12]) | also measured
1 | COc1cc(/C=C/C(=O)N2CCC/C(=C\c3cc(OC)c(OC)c(OC)c3)C2=O)ccc1O | 90.9 to 92.5% | 99.3 to 99.7% | Non-Toxic | Active | Active | Active | Active | Active | Active | Active | Active | Active | 
2 | COc1cc(/C=C/C(=O)N2CCC/C(=C\c3cc(OC)c(OC)c(OC)c3)C2=O)ccc1OC(C)=O | 90.9 to 92.5% | 99.3 to 99.7% | Non-Toxic | Active | Active | Active | Active | Active | Active | Active | Active | Active | AUC(0-t) [13]: 231 ng·h/mL; AUC(0-t) [14]: 34.4 ng·h/mL; MRT last [15]: 7.8 h; MRT last [16]: 11.3 h; MRT inf [17]: 12.3 h; t1/2 [18]: 6.7 h; t1/2 [19]: 0.2 h; Tmax [20]: 6 min; CLz/F [21]: 404.4 L/h/kg
